Data on 16 compounds can be found in ChEMBL document CHEMBL4308887, “Synthesis and biological evaluation of clovamide analogues with catechol functionality as potent Parkinson's disease agents in vitro and in vivo” (Bioorg Med Chem Lett, 2019).

As a reminder, the EC50 is the concentration at which the effect is half-maximal. A lower EC50 goes with an effect from little substance.

For test [1], the system named is SH-SY5Y. Put plainly: Neuroprotection against H2O2-induced cell death in human SH-SY5Y cells at 100 uM preincubated for 6 hrs followed by H2O2 addition and measured after 24 hrs by MTT assay relative to control. The format is functional. The procedure, abridged: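 Human SH-SY5Y neuroblastoma cells pretreated with compound at 100 μM for 6 h, then exposed to 600 μM H₂O₂ for 24 h; viability read by MTT and expressed as protection rate relative to untreated control. DMSO below 0.1% in all groups. Primary single-concentration screen; three independent experiments.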
A general note: Tetrazolium assays rely on reduction of a dye to a coloured formazan, in cell work by metabolically active cells.

In test [2] the test system is SH-SY5Y. Put plainly: Neuroprotection against H2O2-induced cell death in human SH-SY5Y cells preincubated for 6 hrs followed by H2O2 addition and measured after 24 hrs by MTT assay. The format is functional, cell-based. A digest of the protocol:
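Primary screen at 100 μM, then dose-response. SH-SY5Y cells pretreated, then exposed to 600 μM H₂O₂ (the level chosen from a 100–1000 μM, 24 h viability titration). EC₅₀ is the concentration giving 50% of maximal effect. N-acetyl-L-cysteine served as positive control. DMSO below 0.1%. Mean ± S.E.M. of three experiments.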

For the compound `COC(=O)[C@H](Cc1ccccc1)NC(=O)/C=C/c1ccc(O)cc1`, the Activity in the test with SH-SY5Y [1] is given as less than 50%.
As for `COC(=O)[C@H](Cc1ccc(O)cc1)NC(=O)/C=C/c1ccc(O)c(O)c1`, the Activity in the test with SH-SY5Y [1] is reported as greater than 50%. The compound also returned an EC50 with SH-SY5Y [2] of 11.3 µM.
For the compound `COC(=O)[C@H](Cc1ccc(O)cc1)NC(=O)/C=C/c1ccc(O)cc1`, in the test on SH-SY5Y [1], the Activity is listed as less than 50%.
The same measure, in the same setting: in the case of `COC(=O)[C@H](Cc1ccccc1)NC(=O)/C=C/c1ccccc1` it was less than 50%; in that of `COC(=O)[C@H](Cc1ccc(O)cc1)NC(=O)/C=C/c1ccccc1`, less than 50%.
In the test with SH-SY5Y [1], `COC(=O)[C@H](Cc1ccc(O)c(O)c1)NC(=O)/C=C/c1ccc(O)cc1` gave an Activity greater than 50%. In the test on SH-SY5Y [2], this compound returned an EC50 of 19.1 µM.
On the same counts, the results for `COC(=O)[C@H](Cc1ccc(O)c(O)c1)NC(=O)/C=C/c1ccc(O)c(OC)c1` are greater than 50% and 23.8 µM.
For the compound `COC(=O)[C@H](Cc1ccccc1)NC(=O)/C=C/c1ccc(O)c(OC)c1`, the Activity in the test with SH-SY5Y [1] was less than 50%.
As to `COC(=O)[C@H](Cc1ccc(O)cc1)NC(=O)/C=C/c1cccc(O)c1`, the Activity with SH-SY5Y [1] is reported as less than 50%.
Same read-out and setting: in the case of `COC(=O)[C@H](Cc1ccccc1)NC(=O)/C=C/c1cccc(O)c1` it was less than 50%; in that of `COC(=O)[C@H](Cc1ccc(O)cc1)NC(=O)/C=C/c1cccc(OC)c1`, less than 50%.
`COC(=O)[C@H](Cc1ccc(O)c(O)c1)NC(=O)/C=C/c1cccc(O)c1` registered an Activity in the test with SH-SY5Y [1] greater than 50%. In addition, the EC50 in the test on SH-SY5Y [2] was 17.5 µM.
Take `CC(=O)N[C@@H](CS)C(=O)O` [ACETYLCYSTEINE]: in the test on SH-SY5Y [2], the EC50 was 1680 µM. That is a millimolar value.
In the case of `O=C(O)/C=C/c1ccc(O)c(O)c1` [CAFFEIC ACID], the EC50 in the test with SH-SY5Y [2] was found to be 33.8 µM.
In turn, `COC(=O)[C@H](Cc1ccc(O)c(O)c1)NC(=O)/C=C/c1ccc(O)c(O)c1` [N-CAFFEOYL-DOPA METHYL ESTER] registered an Activity in the test on SH-SY5Y [1] greater than 50%. This compound also yielded an EC50 in the test with SH-SY5Y [2] of 15.6 µM.
The corresponding values for `COC(=O)[C@H](Cc1ccc(O)c(O)c1)NC(=O)/C=C/c1ccccc1` [N-CINNAMOYL-DOPA METHYL ESTER] are greater than 50% and 14.3 µM.
